Calls of active or inactive are those of the source. The rule behind the calls is not given here.
How the values were obtained:
MDA-MB-468 [1] = assay: Antiproliferative activity against human MDA-MB-468 cells assessed as growth inhibition at 1 uM after 24 hrs by spectrophotometry; type: functional, cell-based
Method in brief: (§1)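 CellTiter 96 AQueous One (MTS) proliferation assay. Cells grown at 37 °C, 5% CO2, 10% FBS plus 1% penicillin-streptomycin. Medium was RPMI for CCRF-CEM and EMEM for MDA-MB-468, SK-OV-3 and HT-29. Compound at 1 μM in 4% DMSO, triplicate wells, incubated 24-120 h, then 1 h with reagent. A490 read. Survival % = (treated − medium)/(control − medium) × 100.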

CCRF-CEM [2] = assay: Antiproliferative activity against human CCRF-CEM cells assessed as growth inhibition at 1 uM after 24 to 96 hrs by spectrophotometry; type: functional, cell-based; method in brief: as §1
SK-OV-3 [3] = assay: Antiproliferative activity against human SKOV3 cells assessed as growth inhibition at 1 uM after 24 to 96 hrs by spectrophotometry; type: functional, cell-based; method in brief: as §1
HT-29 = assay: Antiproliferative activity against human HT-29 cells assessed as growth inhibition at 1 uM after 120 hrs by spectrophotometry relative to control; type: functional; conditions: for inhibition of growth at 1 µM: HT-29, 120 h, read-out: GI; method in brief: as §1
[4] = n-Octanol-water partition coefficient, log P of the compound by shake flask method; type: physicochemical
Method in brief: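 Shake-flask method. 100 µg of derivative partitioned between 300 µL 1-octanol and 300 µL distilled water, shaken 30 min, phases left to separate. Each phase quantified by UV spectroscopy against a standard spectrum. P = octanol/water concentration ratio, reported as Log P. Mean of three runs.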

MDA-MB-468 [5] = assay: Antiproliferative activity against human MDA-MB-468 cells assessed as growth inhibition at 1 uM after 96 hrs by spectrophotometry relative to control; type: functional; conditions: MDA-MB-468, 96 h, read-out: GI; method in brief: as §1
CCRF-CEM [6] = assay: Antiproliferative activity against human CCRF-CEM cells assessed as growth inhibition at 1 uM after 96 hrs by spectrophotometry relative to control; type: functional; conditions: read-out: GI; method in brief: as §1
SK-OV-3 [7] = assay: Antiproliferative activity against human SKOV3 cells assessed as growth inhibition at 1 uM after 96 hrs by spectrophotometry relative to control; type: functional; conditions: SK-OV-3, 96 h, read-out: GI; method in brief: as §1

Compound | growth inhibition (GI) (MDA-MB-468 [1]) | growth inhibition (GI) (CCRF-CEM [2]) | growth inhibition (GI) (SK-OV-3 [3]) | growth inhibition (GI) (HT-29) | logP [4] | inhibition of growth at 1 µM (MDA-MB-468 [5]) [%] | inhibition of growth at 1 µM (CCRF-CEM [6]) [%] | inhibition of growth at 1 µM (SK-OV-3 [7]) [%] | inhibition of growth at 1 µM (HT-29) [%]
CCCCCCCCCCCCCCCCCC(=O)N[C@H]1C[C@H](O[C@H]2C[C@](O)(C(=O)CO)Cc3c(O)c4c(c(O)c32)C(=O)c2c(OC)cccc2C4=O)O[C@@H](C)[C@H]1O | inactive | inactive | Active | Active | – | – | – | – | –
COc1cccc2c1C(=O)c1c(O)c3c(c(O)c1C2=O)C[C@@](O)(C(=O)CO)C[C@@H]3O[C@H]1C[C@H](NC(C)=O)[C@H](O)[C@H](C)O1 | inactive | inactive | Active | Active | 1.18 | – | – | – | –
CCCCCCCC(=O)N[C@H]1C[C@H](O[C@H]2C[C@](O)(C(=O)CO)Cc3c(O)c4c(c(O)c32)C(=O)c2c(OC)cccc2C4=O)O[C@@H](C)[C@H]1O | inactive | inactive | Active | Active | – | – | – | – | –
COc1cccc2c1C(=O)c1c(O)c3c(c(O)c1C2=O)C[C@@](O)(C(=O)CO)C[C@@H]3O[C@H]1C[C@H](N)[C@H](O)[C@H](C)O1 [DOXORUBICIN] | – | – | – | – | 0.6 | – | – | – | –
CCCCCCCCCC(=O)N[C@H]1C[C@H](O[C@H]2C[C@](O)(C(=O)CO)Cc3c(O)c4c(c(O)c32)C(=O)c2c(OC)cccc2C4=O)O[C@@H](C)[C@H]1O | inactive | inactive | Active | Active | – | – | – | – | –
CCCCCCCCCCCCCC(=O)N[C@H]1C[C@H](O[C@H]2C[C@](O)(C(=O)CO)Cc3c(O)c4c(c(O)c32)C(=O)c2c(OC)cccc2C4=O)O[C@@H](C)[C@H]1O | inactive | – | – | – | – | 31 | 27 | 50 | 41
CCCCCCCCCCCCCCCCCCCC(=O)N[C@H]1C[C@H](O[C@H]2C[C@](O)(C(=O)CO)Cc3c(O)c4c(c(O)c32)C(=O)c2c(OC)cccc2C4=O)O[C@@H](C)[C@H]1O | inactive | inactive | Active | Active | – | – | – | – | –
CCSCCCCCCCCCCCC(=O)N[C@H]1C[C@H](O[C@H]2C[C@](O)(C(=O)CO)Cc3c(O)c4c(c(O)c32)C(=O)c2c(OC)cccc2C4=O)O[C@@H](C)[C@H]1O | inactive | inactive | – | – | – | – | – | – | –
CCCCCCCCCCCC(=O)N[C@H]1C[C@H](O[C@H]2C[C@](O)(C(=O)CO)Cc3c(O)c4c(c(O)c32)C(=O)c2c(OC)cccc2C4=O)O[C@@H](C)[C@H]1O | inactive | inactive | – | – | – | 38 | – | 58 | 64
CCCCCCCCCCCCCCCC(=O)N[C@H]1C[C@H](O[C@H]2C[C@](O)(C(=O)CO)Cc3c(O)c4c(c(O)c32)C(=O)c2c(OC)cccc2C4=O)O[C@@H](C)[C@H]1O | inactive | inactive | Active | Active | – | – | – | – | –
